{
  "source": "the EternaBench riboswitch data",
  "test_system": "MS2 coat protein",
  "test": "apparent Kd, MS2 coat protein; higher = weaker binding; RNA-MaP array; FMN 200 µM where present",
  "in_short": "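Designs were transcribed by stalled E. coli RNA polymerase on Illumina sequencing-chip clusters. They were titrated with SNAP-549-labelled MS2 coat protein from 0.7 or 1.5 nM, doubling to 3 µM, without and then with constant ligand. Buffer: 100 mM Tris-HCl pH 7.5, 80 mM KCl, 4 mM MgCl2, BSA, DTT, yeast tRNA, Tween-20. Green signal was normalised to red-channel RNA signal and control-cluster median Fmax. Apparent Kd is the median of filtered per-cluster binding-curve fits.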",
  "key": {"[1]": {"conditions": "designed as: OFF switch for flavin mononucleotide, no ligand"}, "[2]": {"conditions": "ligand present: flavin mononucleotide, designed as: OFF switch for flavin mononucleotide"}, "[3]": {"conditions": "designed as: ON switch for flavin mononucleotide, no ligand"}, "[4]": {"conditions": "ligand present: flavin mononucleotide, designed as: ON switch for flavin mononucleotide"}},
  "data": [
    {"sequence": "UGGCGCAUGUGAGGAUAUAGUGGGUAGUAACUACUAGAAGGUACAUGAGGAUCACCCAUGUACUUGGGUUUGUCAGGAACUCCU", "values": [
      {"measurement": "apparent Kd", "setting": "[1]", "result": 6.57, "unit": "nM"},
      {"measurement": "apparent Kd", "setting": "[2]", "result": 8.33, "unit": "nM"}
    ]},
    {"sequence": "UGUUCAUCAUCAGGAUAUUAACGUGGGCUACUUUAAGAAGGGAUAGUGGGAGAGGAUGUGAAACAUGAGGAUCACCCAUGUUGU", "values": [
      {"measurement": "apparent Kd", "setting": "[3]", "result": 13.4, "unit": "nM"},
      {"measurement": "apparent Kd", "setting": "[4]", "result": 10.3, "unit": "nM"}
    ]},
    {"sequence": "UGUCAUAAACAGAAGGGUAGUUGGGUUAUACAUGAGGAUCACCCAUGUAUUACAGGAUAUGUGUAAAGUUAUUAUUAAAGUAAA", "values": [
      {"measurement": "apparent Kd", "setting": "[1]", "result": 12.6, "unit": "nM"},
      {"measurement": "apparent Kd", "setting": "[2]", "result": 13.8, "unit": "nM"}
    ]},
    {"sequence": "GUGGCACAUGAGGAUCACCCAUGUCAGGAUAUCGCGUGUUUUUUUUCGGCCGCGCGCGCGAGAAGGGACGUCUU", "values": [
      {"measurement": "apparent Kd", "setting": "[1]", "result": 27.1, "unit": "nM"},
      {"measurement": "apparent Kd", "setting": "[2]", "result": 29.8, "unit": "nM"}
    ]},
    {"sequence": "GUGCGUGGCUAGGAUAUUGUGGAGUUUAGUCAGCGAGAAGGAGCCACAUGAGGAUCACCCAUGUGGUGUUGCUC", "values": [
      {"measurement": "apparent Kd", "setting": "[1]", "result": 40.5, "unit": "nM"},
      {"measurement": "apparent Kd", "setting": "[2]", "result": 101, "unit": "nM"}
    ]},
    {"sequence": "CCUCACAGAGGAUAUACGUCCACUGAACCCAUGAGGUUGCCACAUGAGGAUCACCCAUGUAGAAGGCUGUGCUG", "values": [
      {"measurement": "apparent Kd", "setting": "[1]", "result": 20.1, "unit": "nM"},
      {"measurement": "apparent Kd", "setting": "[2]", "result": 42.9, "unit": "nM"}
    ]},
    {"sequence": "GAGCGAAAGCUCAAUGUCGAUAGCAGAAGGACAUGAAAACGUGAAAACACAUGAGGAUCACCCAUGUAGGAUAUGCUAUCGACU", "values": [
      {"measurement": "apparent Kd", "setting": "[1]", "result": 57.1, "unit": "nM"},
      {"measurement": "apparent Kd", "setting": "[2]", "result": 745, "unit": "nM"}
    ]},
    {"sequence": "AAUAUGUUGCAGAAGGCUAUAUUGUUGUAGUACCUCAUGACAUGAGGAUCACCCAUGUUUGUGUUGGAGGAUAUGCAAUAUAUU", "values": [
      {"measurement": "apparent Kd", "setting": "[1]", "result": 7.82, "unit": "nM"},
      {"measurement": "apparent Kd", "setting": "[2]", "result": 7.07, "unit": "nM"}
    ]},
    {"sequence": "AUCAGCUCGUCAGGAUAUACGUCACUGCGUCAGCAGUGUGGUAAGAUCACAUGAGGAUCACCCAUGUAGAAGGGACGAGAUGAU", "values": [
      {"measurement": "apparent Kd", "setting": "[1]", "result": 13.8, "unit": "nM"},
      {"measurement": "apparent Kd", "setting": "[2]", "result": 247, "unit": "nM"}
    ]},
    {"sequence": "AGCUAGUACGAAGGAUAUACAAACAUGAGGAUCACCCAUGUAUACAUGGUUUGAUGAGACUACAUGUAGAAGGUCGUACUAGCA", "values": [
      {"measurement": "apparent Kd", "setting": "[3]", "result": 506, "unit": "nM"},
      {"measurement": "apparent Kd", "setting": "[4]", "result": 796, "unit": "nM"}
    ]},
    {"sequence": "UGGUACAUGGGAGGAUAUCAUGUAGUAACAUGAGGAUCACCCAUGUCGAUGGAGACAUCGGAGAUUGAGAAGGCCCAUGUACCU", "values": [
      {"measurement": "apparent Kd", "setting": "[3]", "result": 921, "unit": "nM"},
      {"measurement": "apparent Kd", "setting": "[4]", "result": 32.5, "unit": "nM"}
    ]},
    {"sequence": "AUCAGCUCGUCAGGAUAUACGUCACUGCGUCAGCAGUGUGGCAAGAUCACAUGAGGAUCACCCAUGUAGAAGGGACGAGCUGAU", "values": [
      {"measurement": "apparent Kd", "setting": "[1]", "result": 21.2, "unit": "nM"},
      {"measurement": "apparent Kd", "setting": "[2]", "result": 399, "unit": "nM"}
    ]},
    {"sequence": "GUAGCUAUCGGAGGAUAUUCAUGAUACAUGAGGAUCACCCAUGUUAAAAUGGGAGAAGGCCGAUAGCUACAAGAGCGAAAGCUC", "values": [
      {"measurement": "apparent Kd", "setting": "[3]", "result": 41.1, "unit": "nM"},
      {"measurement": "apparent Kd", "setting": "[4]", "result": 8.01, "unit": "nM"}
    ]},
    {"sequence": "GAAAAACAUGAGGAUCACCCAUGUAAGGAUAUGCUGAAAAAACACUGGAAACAGUGCAGCAGAAGGUACAAAAG", "values": [
      {"measurement": "apparent Kd", "setting": "[1]", "result": 65.1, "unit": "nM"},
      {"measurement": "apparent Kd", "setting": "[2]", "result": 103, "unit": "nM"}
    ]},
    {"sequence": "ACAUGAGGAUCACCCAUGUUUUUUGGGUACUCUUGAUACAGCAAGGAUAUGCAUUAUUUAUGUACGCAGAAGGUGCAUUACGUC", "values": [
      {"measurement": "apparent Kd", "setting": "[1]", "result": 920, "unit": "nM"},
      {"measurement": "apparent Kd", "setting": "[2]", "result": 853, "unit": "nM"}
    ]},
    {"sequence": "CUUUCAUUUUAGGAUAUCGAGUUGGCGAUAGCUCGAGAAGGGAAUACAUGAGGAUCACCCAUGUCGGGUCACGU", "values": [
      {"measurement": "apparent Kd", "setting": "[1]", "result": 177, "unit": "nM"},
      {"measurement": "apparent Kd", "setting": "[2]", "result": 173, "unit": "nM"}
    ]},
    {"sequence": "AAUAUGUUGCAGAAGGCCAUGGUGUGGUAGUGCCUCAUGACAUGAGGAUCACCCAUGUCUGUGAUGGAGGAUAUGCAAUAUAUU", "values": [
      {"measurement": "apparent Kd", "setting": "[1]", "result": 67.2, "unit": "nM"},
      {"measurement": "apparent Kd", "setting": "[2]", "result": 152, "unit": "nM"}
    ]},
    {"sequence": "AUCCUGCGAGGAUAUACAUAGUGACGUCUGUUUGGUCUUAAACAUGAGGAUCACCCAUGUAGAAGGUGCGUCAC", "values": [
      {"measurement": "apparent Kd", "setting": "[1]", "result": 15.8, "unit": "nM"},
      {"measurement": "apparent Kd", "setting": "[2]", "result": 19.5, "unit": "nM"}
    ]},
    {"sequence": "UAUAUGUCAGGAUAUCGAUUGGUACGGGAUUCGGUACUGGUUGAGAAGGGACAUGAGGAUCACCCAUGUUUUUC", "values": [
      {"measurement": "apparent Kd", "setting": "[1]", "result": 37.8, "unit": "nM"},
      {"measurement": "apparent Kd", "setting": "[2]", "result": 162, "unit": "nM"}
    ]},
    {"sequence": "UUUUUACAUGAGGAUCACCCAUGUGAGGAUAUGGAUUCGCUGGCCGUAGCCAGUGGAUCCAGAAGGCGCGUGAU", "values": [
      {"measurement": "apparent Kd", "setting": "[1]", "result": 90, "unit": "nM"},
      {"measurement": "apparent Kd", "setting": "[2]", "result": 175, "unit": "nM"}
    ]},
    {"sequence": "CCGCAAAUGCAGGAUAUCGUAUCGGAUACGAUACGAGAAGGGCAAACAUGAGGAUCACCCAUGUGUCCUAGCGG", "values": [
      {"measurement": "apparent Kd", "setting": "[1]", "result": 15, "unit": "nM"},
      {"measurement": "apparent Kd", "setting": "[2]", "result": 26.6, "unit": "nM"}
    ]},
    {"sequence": "AGCGUACAAGCUAACAUGAGGAUCACCCAUGUGGUCUCAUGCGAGGAUAUCGGGAAGGAGGAUUCCGAGAAGGUGCGGUGAGCC", "values": [
      {"measurement": "apparent Kd", "setting": "[3]", "result": 182, "unit": "nM"},
      {"measurement": "apparent Kd", "setting": "[4]", "result": 43.8, "unit": "nM"}
    ]},
    {"sequence": "UUAGAUUAUUGAGGAUAUGGUUAUUUUUAUUAACCAGAAGGCAAACUCAACAUGAGGAUCACCCAUGUAUAAAGGGUAUUAGUU", "values": [
      {"measurement": "apparent Kd", "setting": "[1]", "result": 84.9, "unit": "nM"},
      {"measurement": "apparent Kd", "setting": "[2]", "result": 82.7, "unit": "nM"}
    ]},
    {"sequence": "AAAAAACAUGAGGAUCACCCAUGUGAGGAUAUCGAAAAGUCAAAGAAAAAGACGAAAACGAGAAGGCGCAAAAA", "values": [
      {"measurement": "apparent Kd", "setting": "[1]", "result": 49.6, "unit": "nM"},
      {"measurement": "apparent Kd", "setting": "[2]", "result": 45.5, "unit": "nM"}
    ]},
    {"sequence": "UGAUAUGUAGUAGGAUAUCAGGUUACAUGAGGAUCACCCAUGUUAGAUUGGUGGAUAGAUGUUGAUGAGAAGGACUUUUGAGUU", "values": [
      {"measurement": "apparent Kd", "setting": "[1]", "result": 79.6, "unit": "nM"},
      {"measurement": "apparent Kd", "setting": "[2]", "result": 100, "unit": "nM"}
    ]},
    {"sequence": "UAGGACUACGUAGGAUAUGUAGUUGAUUUCUACAUGAGGAUCACCCAUGUUUGCAUUUUAUUAGGACAGAAGGACGUGGUAAAU", "values": [
      {"measurement": "apparent Kd", "setting": "[3]", "result": 16.1, "unit": "nM"},
      {"measurement": "apparent Kd", "setting": "[4]", "result": 7.36, "unit": "nM"}
    ]},
    {"sequence": "UACAUGAGGAUCACCCAUGUUAACAUGGAGUUGUUAUAUCUGAGAAGGGUAAUAUUACAUUAAGUACAGGAUAUCAAUGAUGUU", "values": [
      {"measurement": "apparent Kd", "setting": "[1]", "result": 45.2, "unit": "nM"},
      {"measurement": "apparent Kd", "setting": "[2]", "result": 18.4, "unit": "nM"}
    ]},
    {"sequence": "AGUAACAGAGGAUAUACUGUUUUAUGUGUUUGUUGUUUUAAACAUGAGGAUCACCCAUGUAGAAGGCUGAAUAA", "values": [
      {"measurement": "apparent Kd", "setting": "[1]", "result": 20.1, "unit": "nM"},
      {"measurement": "apparent Kd", "setting": "[2]", "result": 21.2, "unit": "nM"}
    ]}
  ]
}
